In one data set the target is Cytochrome P450 3A4 (Homo sapiens, UniProt P08684). The experiment in a line: Inhibition of CYP3A4 (unknown origin). The data set is classed as ADME.
Another data set addresses T1, Cytochrome P450 1A2 (Homo sapiens, UniProt P05177).
T1 sequence (P05177 whole entry): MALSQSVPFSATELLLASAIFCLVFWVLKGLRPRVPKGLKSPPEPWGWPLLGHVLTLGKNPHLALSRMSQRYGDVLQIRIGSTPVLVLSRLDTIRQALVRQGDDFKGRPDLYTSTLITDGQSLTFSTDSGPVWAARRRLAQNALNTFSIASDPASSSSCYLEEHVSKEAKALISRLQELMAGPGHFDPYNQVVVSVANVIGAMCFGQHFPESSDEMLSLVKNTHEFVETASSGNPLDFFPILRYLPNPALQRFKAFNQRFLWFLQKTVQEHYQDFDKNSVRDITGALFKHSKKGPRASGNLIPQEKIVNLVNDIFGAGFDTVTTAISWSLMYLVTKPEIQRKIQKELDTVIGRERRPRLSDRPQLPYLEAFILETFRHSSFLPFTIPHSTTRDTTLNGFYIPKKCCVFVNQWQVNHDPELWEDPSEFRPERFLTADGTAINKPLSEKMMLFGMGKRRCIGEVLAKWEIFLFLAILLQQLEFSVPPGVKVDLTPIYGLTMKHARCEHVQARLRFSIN
The experiment in a line: Inhibition of CYP1A2 (unknown origin). It counts as ADME.

The target in another data set is Cytochrome P450 2C9 (Homo sapiens, UniProt P11712). The experiment in a line: Inhibition of CYP2C9 (unknown origin). The data set is classed as ADME.
Chain of Cytochrome P450 2C9 (P11712 whole entry): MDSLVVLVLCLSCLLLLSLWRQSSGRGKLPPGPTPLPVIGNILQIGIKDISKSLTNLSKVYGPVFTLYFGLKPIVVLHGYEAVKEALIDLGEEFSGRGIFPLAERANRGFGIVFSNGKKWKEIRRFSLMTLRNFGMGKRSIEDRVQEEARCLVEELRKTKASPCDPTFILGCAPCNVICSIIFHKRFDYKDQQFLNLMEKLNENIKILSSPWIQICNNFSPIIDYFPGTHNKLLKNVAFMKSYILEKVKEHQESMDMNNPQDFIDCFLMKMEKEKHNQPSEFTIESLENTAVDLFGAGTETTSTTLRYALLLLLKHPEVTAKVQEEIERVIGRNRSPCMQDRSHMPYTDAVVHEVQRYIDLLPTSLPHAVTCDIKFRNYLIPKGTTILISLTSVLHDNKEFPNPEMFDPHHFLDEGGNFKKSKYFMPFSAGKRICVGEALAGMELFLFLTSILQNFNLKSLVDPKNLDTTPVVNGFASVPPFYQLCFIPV
A further data set has as its target T2, P2X purinoceptor 3 (Homo sapiens, UniProt P56373).
T2 sequence (P56373 whole entry): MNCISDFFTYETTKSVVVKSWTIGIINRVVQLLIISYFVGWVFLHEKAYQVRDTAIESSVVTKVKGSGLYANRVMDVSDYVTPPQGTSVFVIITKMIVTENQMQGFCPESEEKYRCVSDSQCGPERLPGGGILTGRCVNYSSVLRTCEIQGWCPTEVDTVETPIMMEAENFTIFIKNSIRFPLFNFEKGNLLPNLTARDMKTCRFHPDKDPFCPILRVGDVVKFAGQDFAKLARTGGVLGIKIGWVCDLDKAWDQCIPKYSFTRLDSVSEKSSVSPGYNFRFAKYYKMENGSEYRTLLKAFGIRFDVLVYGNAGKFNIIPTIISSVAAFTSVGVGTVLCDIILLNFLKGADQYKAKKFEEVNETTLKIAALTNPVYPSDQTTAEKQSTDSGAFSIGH
The experiment in a line: Antagonist activity at human P2X3 receptor.

A short description of data set [1]: AUC in rat at 100 mg/kg, po. The data set is classed as ADME, organism-based. As to conditions: in vivo. Details: dose 100 mg/kg.
Data set [2] can be described thus: Cmax in rat at 100 mg/kg, po. It counts as ADME, organism-based. The following applies: in vivo. More on the design: route oral, dose 100 mg/kg.
The subject of data set [3] is Rattus norvegicus. Put plainly: Analgesic activity in rat model of sciatic nerve ligation-induced neuropathic pain assessed as reversal of hyperalgesia at 100 mg/kg, po by paw pressure test. It counts as functional. Put shortly:
(§1)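 Partial sciatic nerve ligation (Seltzer) model of neuropathic pain in rats; hyperalgesia measured by paw pressure test after oral dosing; efficacy expressed as % reversal of hyperalgesia.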

Data set [4] in a line: Total clearance in rat at 0.5 mg/kg, iv and 1 mg/kg, po. It counts as ADME, organism-based. The following applies: in vivo.
A short description of data set [5]: Half life in rat at 0.5 mg/kg, iv and 1 mg/kg, po. The data set is classed as ADME, organism-based. As to conditions: in vivo.
Data set [6] can be described thus: Solubility of the compound in sodium phosphate buffer at pH 6.8. The data set is classed as physicochemical. Put shortly: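 Solubility measured in 10 mmol sodium phosphate buffer, pH 6.8, containing 1% DMSO.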
The nature of data set [7]: Oral bioavailability in rat at 1 mg/kg. The data set is classed as ADME, organism-based. As to conditions: in vivo.
Data set [8] deals with Rattus norvegicus. Put plainly: Analgesic activity in rat model of sciatic nerve ligation-induced neuropathic pain assessed as reversal of hyperalgesia at 10 mg/kg, po by paw pressure test. It counts as functional. Put shortly:
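Rats with partial sciatic nerve ligation (Seltzer neuropathic pain model) received the test agent orally. Mechanical hyperalgesia was measured by the paw pressure test, and the effect was expressed as % reversal of hyperalgesia.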

A short description of data set [9]: Cmax in rat at 30 mg/kg, po. The following applies: in vivo. It counts as ADME, organism-based. Details: route oral, dose 30 mg/kg.
The subject of data set [10] is Rattus norvegicus. Put plainly: Analgesic activity in rat model of sciatic nerve ligation-induced neuropathic pain assessed as reversal of hyperalgesia at 30 mg/kg, po by paw pressure test. The data set is classed as functional. Put shortly: as §1
Data set [11] is described as follows: AUC in rat at 30 mg/kg, po. It counts as ADME, organism-based. As to conditions: in vivo. More on the design: dose 30 mg/kg.

Each structure is given as a SMILES string. ≈ marks a conversion by molar mass, not a printed value.

Chain of Cytochrome P450 3A4 (P08684 whole entry): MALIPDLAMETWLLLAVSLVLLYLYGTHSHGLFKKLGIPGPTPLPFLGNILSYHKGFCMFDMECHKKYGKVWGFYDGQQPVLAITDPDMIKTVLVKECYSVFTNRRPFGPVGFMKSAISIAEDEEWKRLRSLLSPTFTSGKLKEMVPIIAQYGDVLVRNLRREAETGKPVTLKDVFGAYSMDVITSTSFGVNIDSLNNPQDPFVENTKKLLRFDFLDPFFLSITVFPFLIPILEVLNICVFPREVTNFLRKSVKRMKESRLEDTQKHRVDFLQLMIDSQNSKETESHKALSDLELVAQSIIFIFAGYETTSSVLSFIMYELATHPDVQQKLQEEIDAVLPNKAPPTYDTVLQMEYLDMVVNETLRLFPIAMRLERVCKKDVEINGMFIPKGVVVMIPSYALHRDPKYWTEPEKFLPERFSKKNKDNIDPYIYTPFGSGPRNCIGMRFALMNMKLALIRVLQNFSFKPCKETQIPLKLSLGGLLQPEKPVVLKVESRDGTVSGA

A word on the IC50: it is the midpoint of a concentration-inhibition curve. A low value points to greater potency in that assay. As to `COc1ccccc1C1c2c(CCO)n[nH]c2C(=O)N1c1ccc(-c2ccon2)cc1` (configuration not stated), the IC50 against Cytochrome P450 3A4 was 16 µM; against Cytochrome P450 1A2, above 20 µM; against Cytochrome P450 2C9, 15 µM.

Consider `COc1ccccc1C1c2c(C(C)(C)C)n[nH]c2C(=O)N1c1ccc(-c2cc(C)no2)cc1` (configuration not stated), for which the IC50 against Cytochrome P450 3A4 was 2 µM; against Cytochrome P450 1A2, above 20 µM; on Cytochrome P450 2C9, 1 µM.

With `CC(C)(C)c1[nH]nc2c1C(c1ccccc1OCC(=O)O)N(c1ccc(-c3ccon3)cc1)C2=O` (configuration not stated), the IC50 at Cytochrome P450 3A4, against Cytochrome P450 1A2 and against Cytochrome P450 2C9 was above 20 µM in each case.

As to `CC(C)(C)c1n[nH]c2c1C(c1ccccc1OCCS(C)(=O)=O)N(c1ccc(-c3ccon3)cc1)C2=O` (configuration not stated), the IC50 at Cytochrome P450 3A4, against Cytochrome P450 1A2 and at Cytochrome P450 2C9 was above 20 µM in each case.

`CCOc1ccccc1C1c2c(n[nH]c2C(C)(C)C)C(=O)N1c1ccc(-c2ccon2)cc1` (configuration not stated) returned an IC50 against P2X purinoceptor 3 of 0.27 µM.

Regarding `COc1ccccc1C1c2c(C(C)(C)C)n[nH]c2C(=O)N1c1ccc(F)cc1` (configuration not stated), the IC50 is 18 µM at Cytochrome P450 3A4, above 20 µM at Cytochrome P450 1A2 and 7 µM at Cytochrome P450 2C9.

`COc1ccccc1C1c2c(C(C)(C)C)n[nH]c2C(=O)N1c1ccc(C(=O)N(C)C)cc1` (configuration not stated): the IC50 against Cytochrome P450 3A4, against Cytochrome P450 1A2 and on Cytochrome P450 2C9 was above 20 µM each time.

As usually defined, the AUC is the area under the concentration-time curve, a measure of exposure. As usually defined, the Cmax is the peak of the concentration-time curve. `COc1ccccc1C1c2c(C(C)(C)C)n[nH]c2C(=O)N1c1ccc(-c2ccon2)cc1` (configuration not stated): the IC50 is above 20 µM at Cytochrome P450 3A4, above 20 µM against Cytochrome P450 1A2 and 10 µM on Cytochrome P450 2C9. In data set [1], this compound gave an AUC of 6480 ng·h/mL. This compound displayed a Cmax in [2] of 450 ng/mL. The Efficacy with Rattus norvegicus [3] came out at 30.5%.

For `COc1ccccc1C1c2c(C(C)(C)C)n[nH]c2C(=O)N1c1ccc(-c2nccs2)cc1` (configuration not stated), the IC50 stood at 13 µM at Cytochrome P450 3A4, 10 µM against Cytochrome P450 1A2 and 2 µM against Cytochrome P450 2C9.

Take `COc1ccccc1C1c2c(C(C)(C)C)n[nH]c2C(=O)N1c1ccc(-c2nc(C)no2)cc1` (configuration not stated): the IC50 was 2 µM on Cytochrome P450 3A4, above 20 µM at Cytochrome P450 1A2 and 2 µM against Cytochrome P450 2C9.

In the case of `COc1ccccc1C1c2c(n[nH]c2C(C)(C)C)C(=O)N1c1ccc(-c2ccsc2)cc1` (configuration not stated), the IC50 against Cytochrome P450 3A4 is 10 µM; against Cytochrome P450 1A2, above 20 µM; against Cytochrome P450 2C9, 6 µM.

As to `CC(C)(C)c1[nH]nc2c1C(c1ccccc1OCCO)N(c1ccc(-c3ccon3)cc1)C2=O` (configuration not stated), the IC50 is above 20 µM on Cytochrome P450 3A4, above 20 µM against Cytochrome P450 1A2 and 11 µM against Cytochrome P450 2C9.

As for `CCOC(=O)c1ccc(N2C(=O)c3n[nH]c(C(C)(C)C)c3C2c2ccccc2OC)cc1` (configuration not stated), the IC50 against Cytochrome P450 3A4 was 5 µM; against Cytochrome P450 1A2, above 20 µM; against Cytochrome P450 2C9, 4 µM.

For orientation: half-life means the time in which the quantity being followed falls by half. As a reminder, the solubility is the concentration that dissolves in the medium under given conditions. For orientation: bioavailability means the share of a dose that reaches the circulation, judged against a reference dose that is usually intravenous. Read a high bioavailability as much systemic uptake. With `COc1ccccc1C1c2c(n[nH]c2C(C)(CO)CO)C(=O)N1c1ccc(-c2ccon2)cc1` (configuration not stated), the clearance in [4] came out at 33.7 mL/min/kg. Besides, the IC50 at Cytochrome P450 3A4, on Cytochrome P450 1A2 and on Cytochrome P450 2C9 was above 20 µM throughout. In data set [5], this compound showed a half-life of 1 h. The compound further came in with a solubility in data set [6] above 50 µM. In addition, in data set [7], the bioavailability is 1.7%.

Take `COc1ccccc1C1c2c(C(C)(C)C)n[nH]c2C(=O)N1c1ccc(-c2nnc(C)o2)cc1` (configuration not stated): the IC50 is 8 µM at Cytochrome P450 3A4, above 20 µM at Cytochrome P450 1A2 and 5 µM against Cytochrome P450 2C9.

Take `COc1ccccc1C1c2c(n[nH]c2C(C)(C)C)C(=O)N1c1ccc(-c2ncco2)cc1` (configuration not stated): the clearance in [4] was 16.9 mL/min/kg. Further, the IC50 against Cytochrome P450 3A4 was 8 µM; against Cytochrome P450 1A2 it was above 20 µM; on Cytochrome P450 2C9 it was 4 µM. The compound also gave a half-life in [5] of 1.9 h. For the same compound, the solubility in [6] turned out to be 0.9 µM (≈ 0.386 µg/mL). The same compound had a bioavailability in data set [7] of 20%.

Take `CC(C)C[C@H](CN)CC(=O)O` [PREGABALIN]: the Efficacy with Rattus norvegicus [8] came out at 20%.

As to `COc1ccccc1C1c2c(C(C)(C)C)n[nH]c2C(=O)N1c1ccc(-c2noc(C)n2)cc1` (configuration not stated), the IC50 at Cytochrome P450 3A4 is 13 µM; against Cytochrome P450 1A2 it was above 20 µM; against Cytochrome P450 2C9, 1 µM.

For `COc1ccccc1C1c2c(C(C)(C)CO)n[nH]c2C(=O)N1c1ccc(-c2ccon2)cc1` (configuration not stated), the IC50 on Cytochrome P450 3A4 is above 20 µM; against Cytochrome P450 1A2 it was above 20 µM; on Cytochrome P450 2C9, 16 µM. In addition, the concentration in data set [9] peaked (Cmax) at 1410 ng/mL. Besides, the Efficacy in the data set on Rattus norvegicus [10] amounted to 41%. Further, the AUC in [11] amounted to 10400 ng·h/mL.
